Data: ChEMBL document CHEMBL1147762, “A new chemical tool for exploring the physiological function of the PDE2 isozyme” (Bioorg Med Chem Lett, 2006)

Columns and labels:
[1] = Apical Caco-2 cell membrane permeability; assay type: ADME, cell-based; conditions: human
[2] = Turbidimetric solubility at pH 7; assay type: ADME, organism-based, Homo sapiens
[3] = target: cAMP and cAMP-inhibited cGMP 3',5'-cyclic phosphodiesterase 10A (Homo sapiens, UniProt Q9Y233); experiment: Inhibitory activity against PDE10 by scintillation proximity assay
Method in brief: (§1)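 Phosphodiesterase inhibition run as a scintillation proximity assay, with enzyme at a concentration in the linear range. Final substrate was 1 µM, below one-third of the enzyme K_M, so that IC50 approximates Ki. Values are means of n experiments with standard deviation.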

[4] = target: 3',5'-cyclic-AMP phosphodiesterase 4D (Homo sapiens, UniProt Q08499); experiment: Inhibitory activity against PDE4D by scintillation proximity assay
Method in brief: (§2)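 Scintillation proximity assay for phosphodiesterase inhibition. Enzyme is used at a concentration within the linear range, and its KM was measured. Final substrate concentration is 1 µM, below one-third of KM, so IC50 approximates Ki. Results are means of n experiments with standard deviation.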

[5] = target: 3',5'-cyclic-AMP phosphodiesterase 4C (Homo sapiens, UniProt Q08493); experiment: Inhibitory activity against PDE4C by scintillation proximity assay; method in brief: as §2
[6] = target: cGMP-specific 3',5'-cyclic phosphodiesterase (Homo sapiens, UniProt O76074); experiment: Inhibitory activity against PDE5 by scintillation proximity assay; method in brief: as §2
[7] = target: High affinity cAMP-specific and IBMX-insensitive 3',5'-cyclic phosphodiesterase 8A (Homo sapiens, UniProt O60658); experiment: Inhibitory activity against PDE8A by scintillation proximity assay; method in brief: as §2
[8] = Half life in rat liver microsome; assay type: ADME; conditions: liver microsomes
[9] = target: 3',5'-cyclic-AMP phosphodiesterase 4A (Homo sapiens, UniProt P27815); experiment: Inhibitory activity against PDE4A by scintillation proximity assay; method in brief: as §1
[10] = target: Phosphodiesterase 1 (Homo sapiens, UniProt P54750+Q01064+Q14123); experiment: Inhibitory activity against PDE1 by scintillation proximity assay; assay type: protein assay; method in brief: as §1
[11] = target: High affinity cGMP-specific 3',5'-cyclic phosphodiesterase 9A (Homo sapiens, UniProt O76083); experiment: Inhibitory activity against PDE9 by scintillation proximity assay; method in brief: as §2
[12] = target: 3',5'-cyclic-AMP phosphodiesterase 4B (Homo sapiens, UniProt Q07343); experiment: Inhibitory activity against PDE4B by scintillation proximity assay; method in brief: as §1
[13] = target: High affinity cAMP-specific and IBMX-insensitive 3',5'-cyclic phosphodiesterase 8B (Homo sapiens, UniProt O95263); experiment: Inhibitory activity against PDE8B by scintillation proximity assay; method in brief: as §2
[14] = target: cGMP-dependent 3',5'-cyclic phosphodiesterase (Homo sapiens, UniProt O00408); experiment: Inhibitory activity against PDE2 by scintillation proximity assay; method in brief: as §1
[15] = Basolateral Caco-2 cell membrane permeability; assay type: ADME, cell-based; conditions: human
[16] = target: Phosphodiesterase 3 (Homo sapiens, UniProt Q14432+Q13370); experiment: Inhibitory activity against PDE3 by scintillation proximity assay; assay type: protein assay; method in brief: as §1

3',5'-cyclic-AMP phosphodiesterase 4B, sequence (Q07343 whole entry): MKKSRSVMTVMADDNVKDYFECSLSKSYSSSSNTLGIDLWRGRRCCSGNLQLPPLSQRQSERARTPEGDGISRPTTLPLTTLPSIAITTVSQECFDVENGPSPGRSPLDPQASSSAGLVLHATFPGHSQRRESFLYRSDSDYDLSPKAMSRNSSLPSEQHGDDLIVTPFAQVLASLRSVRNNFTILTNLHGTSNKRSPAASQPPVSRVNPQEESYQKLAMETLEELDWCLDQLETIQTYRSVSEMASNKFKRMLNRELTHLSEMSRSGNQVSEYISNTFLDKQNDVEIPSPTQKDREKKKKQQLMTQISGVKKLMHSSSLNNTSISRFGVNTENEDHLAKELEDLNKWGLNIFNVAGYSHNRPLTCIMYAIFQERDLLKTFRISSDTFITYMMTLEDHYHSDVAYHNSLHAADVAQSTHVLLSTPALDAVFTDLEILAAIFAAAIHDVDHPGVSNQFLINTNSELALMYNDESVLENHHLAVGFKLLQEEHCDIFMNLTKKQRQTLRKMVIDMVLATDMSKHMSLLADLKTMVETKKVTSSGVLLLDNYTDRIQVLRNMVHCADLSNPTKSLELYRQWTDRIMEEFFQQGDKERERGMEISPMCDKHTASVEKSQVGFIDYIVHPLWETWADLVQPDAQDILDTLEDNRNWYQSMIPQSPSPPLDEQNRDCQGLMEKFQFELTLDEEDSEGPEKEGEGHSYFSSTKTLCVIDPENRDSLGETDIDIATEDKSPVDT
cAMP and cAMP-inhibited cGMP 3',5'-cyclic phosphodiesterase 10A, sequence (Q9Y233 whole entry): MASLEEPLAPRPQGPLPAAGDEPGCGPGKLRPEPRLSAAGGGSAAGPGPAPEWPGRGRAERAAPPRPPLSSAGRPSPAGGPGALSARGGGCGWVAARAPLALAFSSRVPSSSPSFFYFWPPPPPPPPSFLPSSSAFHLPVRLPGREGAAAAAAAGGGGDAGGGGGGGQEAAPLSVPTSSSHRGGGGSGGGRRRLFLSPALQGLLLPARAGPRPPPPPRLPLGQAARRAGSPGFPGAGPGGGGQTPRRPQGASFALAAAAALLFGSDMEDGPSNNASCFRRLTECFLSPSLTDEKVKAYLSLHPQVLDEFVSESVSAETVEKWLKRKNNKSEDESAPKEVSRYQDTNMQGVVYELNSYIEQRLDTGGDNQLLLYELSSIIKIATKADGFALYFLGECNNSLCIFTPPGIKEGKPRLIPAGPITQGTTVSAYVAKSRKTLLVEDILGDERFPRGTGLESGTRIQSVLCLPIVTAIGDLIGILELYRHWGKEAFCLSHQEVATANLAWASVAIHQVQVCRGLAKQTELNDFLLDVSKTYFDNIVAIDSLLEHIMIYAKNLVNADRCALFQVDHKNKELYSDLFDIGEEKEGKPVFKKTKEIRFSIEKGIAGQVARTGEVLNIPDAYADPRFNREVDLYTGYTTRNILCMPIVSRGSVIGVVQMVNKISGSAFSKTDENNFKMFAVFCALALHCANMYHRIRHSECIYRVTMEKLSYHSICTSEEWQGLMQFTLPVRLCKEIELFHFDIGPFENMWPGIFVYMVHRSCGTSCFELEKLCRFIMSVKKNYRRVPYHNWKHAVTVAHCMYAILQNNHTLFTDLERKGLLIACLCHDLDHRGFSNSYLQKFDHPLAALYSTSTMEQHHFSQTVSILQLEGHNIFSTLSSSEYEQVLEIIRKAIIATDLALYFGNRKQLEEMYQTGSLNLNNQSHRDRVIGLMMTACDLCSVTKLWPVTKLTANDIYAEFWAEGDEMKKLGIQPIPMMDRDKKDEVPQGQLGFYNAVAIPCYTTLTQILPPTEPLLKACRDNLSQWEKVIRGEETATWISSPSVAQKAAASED
cGMP-dependent 3',5'-cyclic phosphodiesterase, sequence (O00408 whole entry): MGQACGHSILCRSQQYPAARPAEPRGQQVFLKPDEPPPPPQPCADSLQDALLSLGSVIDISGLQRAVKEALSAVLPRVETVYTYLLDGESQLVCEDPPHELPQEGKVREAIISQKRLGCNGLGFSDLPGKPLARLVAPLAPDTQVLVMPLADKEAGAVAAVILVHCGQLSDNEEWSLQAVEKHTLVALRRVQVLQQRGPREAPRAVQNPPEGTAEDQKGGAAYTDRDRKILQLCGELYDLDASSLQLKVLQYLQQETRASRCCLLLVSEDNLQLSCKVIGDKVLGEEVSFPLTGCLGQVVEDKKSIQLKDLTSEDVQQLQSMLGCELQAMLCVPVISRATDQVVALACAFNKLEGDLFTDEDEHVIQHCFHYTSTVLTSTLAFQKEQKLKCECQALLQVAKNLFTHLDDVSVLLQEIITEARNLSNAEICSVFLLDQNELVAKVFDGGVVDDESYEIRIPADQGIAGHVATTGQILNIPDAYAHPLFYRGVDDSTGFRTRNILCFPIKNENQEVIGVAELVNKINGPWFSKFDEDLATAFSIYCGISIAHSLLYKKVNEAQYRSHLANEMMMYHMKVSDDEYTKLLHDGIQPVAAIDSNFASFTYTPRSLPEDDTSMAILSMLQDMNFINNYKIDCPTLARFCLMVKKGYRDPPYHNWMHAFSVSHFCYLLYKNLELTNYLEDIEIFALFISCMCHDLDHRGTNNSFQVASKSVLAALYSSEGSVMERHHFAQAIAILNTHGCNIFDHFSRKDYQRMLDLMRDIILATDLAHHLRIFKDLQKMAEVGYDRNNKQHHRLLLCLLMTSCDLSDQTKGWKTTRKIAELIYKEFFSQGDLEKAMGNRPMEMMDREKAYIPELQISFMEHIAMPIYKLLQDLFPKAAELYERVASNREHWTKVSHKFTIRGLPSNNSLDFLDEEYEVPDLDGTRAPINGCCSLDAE
3',5'-cyclic-AMP phosphodiesterase 4D, sequence (Q08499 whole entry): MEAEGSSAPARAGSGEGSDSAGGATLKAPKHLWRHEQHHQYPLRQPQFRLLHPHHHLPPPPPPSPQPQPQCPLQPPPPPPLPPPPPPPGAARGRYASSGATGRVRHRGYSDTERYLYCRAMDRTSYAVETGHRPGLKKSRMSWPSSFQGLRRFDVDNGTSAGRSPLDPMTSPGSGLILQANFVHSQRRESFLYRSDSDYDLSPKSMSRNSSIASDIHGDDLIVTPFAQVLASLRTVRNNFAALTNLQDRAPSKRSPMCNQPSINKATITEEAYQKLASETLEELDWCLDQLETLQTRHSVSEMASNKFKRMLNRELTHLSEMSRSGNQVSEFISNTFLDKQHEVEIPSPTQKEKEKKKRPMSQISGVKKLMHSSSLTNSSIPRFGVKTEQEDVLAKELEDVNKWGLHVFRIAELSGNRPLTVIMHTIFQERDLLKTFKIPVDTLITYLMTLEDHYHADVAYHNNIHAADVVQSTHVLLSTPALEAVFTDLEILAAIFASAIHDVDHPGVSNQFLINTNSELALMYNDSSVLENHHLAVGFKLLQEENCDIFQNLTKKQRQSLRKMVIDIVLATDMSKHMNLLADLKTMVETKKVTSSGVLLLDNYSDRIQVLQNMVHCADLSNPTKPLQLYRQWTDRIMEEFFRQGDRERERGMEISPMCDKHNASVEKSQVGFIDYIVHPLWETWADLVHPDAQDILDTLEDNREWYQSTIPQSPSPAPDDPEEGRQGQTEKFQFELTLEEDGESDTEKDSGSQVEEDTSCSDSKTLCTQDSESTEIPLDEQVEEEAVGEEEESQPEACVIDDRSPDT
High affinity cAMP-specific and IBMX-insensitive 3',5'-cyclic phosphodiesterase 8A, sequence (O60658 whole entry): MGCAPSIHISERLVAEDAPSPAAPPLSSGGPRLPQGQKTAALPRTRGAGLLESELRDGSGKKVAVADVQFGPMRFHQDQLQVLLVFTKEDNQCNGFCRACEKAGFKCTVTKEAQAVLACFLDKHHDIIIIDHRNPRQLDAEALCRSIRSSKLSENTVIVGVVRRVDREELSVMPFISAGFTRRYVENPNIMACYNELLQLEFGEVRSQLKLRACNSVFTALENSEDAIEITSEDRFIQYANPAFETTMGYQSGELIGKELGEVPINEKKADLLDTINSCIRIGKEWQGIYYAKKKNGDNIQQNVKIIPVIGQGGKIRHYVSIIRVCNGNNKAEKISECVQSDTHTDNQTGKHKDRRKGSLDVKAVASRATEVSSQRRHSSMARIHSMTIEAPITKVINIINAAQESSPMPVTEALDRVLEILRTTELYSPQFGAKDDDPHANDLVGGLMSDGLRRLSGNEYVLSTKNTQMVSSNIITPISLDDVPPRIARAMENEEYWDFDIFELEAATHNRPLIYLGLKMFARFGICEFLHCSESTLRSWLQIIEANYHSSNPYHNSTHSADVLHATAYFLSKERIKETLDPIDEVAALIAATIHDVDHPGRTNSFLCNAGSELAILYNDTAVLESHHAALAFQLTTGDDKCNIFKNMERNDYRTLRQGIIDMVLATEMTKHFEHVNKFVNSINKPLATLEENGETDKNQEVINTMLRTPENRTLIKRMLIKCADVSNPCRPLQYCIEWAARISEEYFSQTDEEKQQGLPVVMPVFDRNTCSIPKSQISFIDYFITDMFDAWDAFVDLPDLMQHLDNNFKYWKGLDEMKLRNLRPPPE
3',5'-cyclic-AMP phosphodiesterase 4C, sequence (Q08493 whole entry): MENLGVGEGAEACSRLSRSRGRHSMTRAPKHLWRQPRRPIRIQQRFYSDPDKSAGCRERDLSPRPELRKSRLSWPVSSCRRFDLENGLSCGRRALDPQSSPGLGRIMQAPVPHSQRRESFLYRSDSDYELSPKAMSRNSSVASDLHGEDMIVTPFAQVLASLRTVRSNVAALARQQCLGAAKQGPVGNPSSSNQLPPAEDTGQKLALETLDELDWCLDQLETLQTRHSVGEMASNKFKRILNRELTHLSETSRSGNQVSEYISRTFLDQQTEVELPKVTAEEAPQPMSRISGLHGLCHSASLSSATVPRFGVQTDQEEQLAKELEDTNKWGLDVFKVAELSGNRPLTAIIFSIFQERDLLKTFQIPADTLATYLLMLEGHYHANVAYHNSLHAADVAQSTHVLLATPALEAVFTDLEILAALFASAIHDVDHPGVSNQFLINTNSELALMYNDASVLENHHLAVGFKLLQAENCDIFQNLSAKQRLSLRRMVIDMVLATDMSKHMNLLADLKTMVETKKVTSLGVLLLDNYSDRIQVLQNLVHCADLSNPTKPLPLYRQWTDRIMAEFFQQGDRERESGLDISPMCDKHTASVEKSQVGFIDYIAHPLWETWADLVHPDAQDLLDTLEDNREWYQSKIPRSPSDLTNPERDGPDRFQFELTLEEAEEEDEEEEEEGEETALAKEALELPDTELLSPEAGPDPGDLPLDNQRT

Papp [1]: 34 ×10⁻⁶ cm/s
solubility kinetic [2]: > 65 µg/mL
IC50 [3]: > 16 µM
IC50 [4]: > 16 µM
IC50 [5]: > 16 µM
IC50 [6]: > 16 µM
IC50 [7]: > 16 µM
half-life [8]: 31 min
IC50 [9]: > 16 µM
IC50 [10]: > 16 µM
IC50 [11]: > 16 µM
IC50 [12]: > 16 µM
IC50 [13]: > 16 µM
IC50 [14]: 0.635 µM
Papp [15]: 18 ×10⁻⁶ cm/s
IC50 [16]: > 16 µM
Structure (SMILES): CCCCCC[C@H]([C@H](C)O)n1cnc2c(N)ncnc21 [(+)-EHNA]
